Data: ChEMBL document CHEMBL1126664, “Pyrazoline bisphosphonate esters as novel antiinflammatory and antiarthritic agents” (1993)

Tests used:
Mus musculus [1] = assay: Inhibition of delayed type hypersensitivity granuloma results at 100 mg/kg in dry weight; type: functional
Outline: (§1)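 Groups of 10 female CF-1 mice (25 g) were sensitised sc over the inguinal lymph node with mBSA emulsion in Freund's incomplete adjuvant plus dextran. Two mBSA-soaked hydroxyapatite disks were implanted per mouse. Sc dosing ran daily from implantation to day 9, then granulomas were excised for wet and dry weights. Student's paired t test.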

Mus musculus [2] = assay: Inhibition of delayed type hypersensitivity granuloma results at 100 mg/kg in wet weight; type: functional; outline: as §1
Mus musculus [3] = assay: Inhibition of delayed type hypersensitivity granuloma results at 50 mg/kg in wet weight; type: functional; outline: as §1
Rattus norvegicus [4] = assay: Inhibition of rat adjuvant-induced arthritis (AIP) at the dose of 5 mg/kg in the non-injected paw; type: functional
Outline: (§2)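 Rats received adjuvant (M. tuberculosis in mineral oil) into the left hindpaw on day 0. Compounds in sterile saline, pH 7.0, were given sc once daily for 28 days, with sc vehicle arthritic controls. Paw volume change in injected and noninjected hindpaws was measured on day 28 by mercury-displacement plethysmography.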

Rattus norvegicus [5] = assay: Inhibition of rat adjuvant-induced arthritis (AIP) at the dose of 60 mg/kg in the non-injected paw; type: functional; outline: as §2
Rattus norvegicus [6] = assay: (§3) Inhibition of rat adjuvant induced polyarthritis (AIP) at the dose of 15 mg/kg in the injected paw; type: functional; outline: as §2
Mus musculus [7] = assay: Inhibition of antigen-induced arthritis (AIA) in mice at the dose of 25 mg/kg in the non-injected paw; type: functional
Mus musculus [8] = assay: Inhibition of delayed type hypersensitivity granuloma results at 25 mg/kg in dry weight; type: functional; outline: as §1
Rattus norvegicus [9] = assay: Inhibition of rat adjuvant-induced arthritis (AIP) at the dose of 15 mg/kg in the non-injected paw; type: functional; outline: as §2
Rattus norvegicus [10] = assay: Inhibition of rat adjuvant-induced arthritis (AIP) at the dose of 100 mg/kg in the non-injected paw; type: functional; outline: as §2
Rattus norvegicus [11] = assay: Inhibition of rat adjuvant induced polyarthritis (AIP) at the dose of 100 mg/kg in the injected paw; type: functional; outline: as §2
Mus musculus [12] = assay: Inhibition of antigen-induced arthritis (AIA) in mice at the dose of 50 mg/kg in the non-injected paw; type: functional
Rattus norvegicus [13] = assay: Inhibition of rat adjuvant induced polyarthritis (AIP) at the dose of 60 mg/kg in the injected paw; type: functional; outline: as §2
Mus musculus [14] = assay: Inhibition of delayed type hypersensitivity granuloma at 25 mg/kg in wet weight; type: functional; outline: as §1
Mus musculus [15] = assay: Inhibition of antigen-induced arthritis (AIA) in mice at the dose of 100 mg/kg in the non-injected paw; type: functional
Mus musculus [16] = assay: Inhibition of delayed type hypersensitivity granuloma results at 50 mg/kg in dry weight; type: functional; outline: as §1
Rattus norvegicus [17] = assay: (§4) Inhibition of rat adjuvant induced polyarthritis (AIP) at the dose of 5 mg/kg in the injected paw; type: functional; outline: as §2
Mus musculus [18] = assay: Inhibition of antigen-induced arthritis (AIA) in mice at the dose of 100 mg/kg; type: functional
Outline: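 Mice were immunised, boosted after 7 days, and challenged 14 days later with 200 μg mBSA in saline into the left rear stifle joint. Dosing was sc in saline at pH 7.0, 5 of 7 days, from challenge (day 0) to day 28. H&E sagittal joint sections were graded 1–5 each for soft tissue inflammation, pannus, and cartilage and bone erosion, then summed (max 20). One-way ANOVA vs vehicle.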

Rattus norvegicus [19] = assay: Inhibition of rat adjuvant induced arthritis (AIP) at the dose of 100 mg/kg in the non-injected paw; type: functional; outline: as §2
Rattus norvegicus [20] = assay: Inhibition of rat adjuvant induced arthritis (AIP) at the dose of 15 mg/kg in the non-injected paw; type: functional; outline: as §2
Mus musculus [21] = assay: Inhibition of delayed type hypersensitivity granuloma results at 200 mg/kg in dry weight; type: functional; outline: as §1
Mus musculus [22] = assay: Inhibition of delayed type hypersensitivity granuloma results at 200 mg/kg in wet weight; type: functional; outline: as §1
Mus musculus [23] = assay: Inhibition of antigen-induced polyarthritis (AIP) in mice at the dose of 200 mg/kg; type: functional
Outline: (§5)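 Murine antigen-induced arthritis: mice immunized with mBSA (with M. tuberculosis), boosted at 7 days, and challenged 14 days later with 200 μg mBSA in saline into the left rear stifle joint. Dosed sc (scruff; saline vehicle, pH 7.0) 5 of 7 days from day 0 to 28. H&E sagittal joint sections scored 1–5 each for inflammation, pannus, and cartilage/bone erosion, summed to a global score (max 20). One-way ANOVA versus vehicle.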

Mus musculus [24] = assay: Inhibition of antigen-induced polyarthritis (AIP) in mice at the dose of 30 mg/kg; type: functional; outline: as §5
Rattus norvegicus [25] = assay: as §3; type: functional; remark: listed apart in the source
Outline: (§6)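 Rat adjuvant arthritis induced by M. tuberculosis in mineral oil into the left hindpaw on day 0. Dosed sc once daily for 28 days in sterile saline adjusted to pH 7.0. Change in paw volume of the injected and noninjected hindpaws measured on day 28 by mercury-displacement plethysmography, giving % inhibition versus the sc vehicle arthritic control.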

Rattus norvegicus [26] = assay: Inhibition of adjuvant-induced polyarthritis (AIP) in rats at the dose of 10 mg/kg in the non-injected paw
Rattus norvegicus [27] = assay: Inhibition of rat adjuvant induced polyarthritis (AIP) at the dose of 10 mg/kg in the injected paw; type: functional; outline: as §6
Mus musculus [28] = assay: Inhibition of antigen-induced polyarthritis (AIP) in mice at the dose of 15 mg/kg; type: functional; outline: as §5
Rattus norvegicus [29] = assay: Inhibition of rat adjuvant induced polyarthritis (AIP) at the dose of 15 mg/kg in the non-injected paw; type: functional; outline: as §6
Rattus norvegicus [30] = assay: Inhibition of rat adjuvant induced polyarthritis (AIP) at the dose of 30 mg/kg in the non-injected paw; type: functional; outline: as §6
Rattus norvegicus [31] = assay: Inhibition of adjuvant-induced polyarthritis (AIP) in rats at the dose of 5 mg/kg in the non-injected paw
Mus musculus [32] = assay: Inhibition of antigen-induced polyarthritis (AIP) in mice at the dose of 50 mg/kg; type: functional; outline: as §5
Mus musculus [33] = assay: Inhibition of antigen-induced polyarthritis (AIP) in mice at the dose of 100 mg/kg; type: functional; outline: as §5
Rattus norvegicus [34] = assay: Inhibition of rat adjuvant induced polyarthritis (AIP) at the dose of 30 mg/kg in the injected paw; type: functional; outline: as §6
Mus musculus [35] = assay: Inhibition of antigen-induced polyarthritis (AIP) in mice at the dose of 5 mg/kg; type: functional; outline: as §5
Rattus norvegicus [36] = assay: as §4; type: functional; outline: as §6; remark: listed apart in the source

## O=C(C1=NNC(P(=O)(O)O)(P(=O)(O)O)C1)c1ccccc1
Mus musculus [1]
  inhibition in vivo at 100 mg/kg: 19%
Mus musculus [2]
  inhibition in vivo at 100 mg/kg: 18%

## CCOP(=O)(OCC)C1(P(=O)(OCC)OCC)CC(C(=O)c2cccc(F)c2)=NN1
Mus musculus [3]
  inhibition in vivo at 50 mg/kg: 45%
Rattus norvegicus [4]
  inhibition in vivo at 5 mg/kg: 0%
Rattus norvegicus [5]
  inhibition in vivo at 60 mg/kg: 46%
Rattus norvegicus [6]
  inhibition in vivo at 15 mg/kg: 4%
Mus musculus [1]
  inhibition in vivo at 100 mg/kg: 65%
Mus musculus [7]
  inhibition in vivo at 25 mg/kg: 42%
Mus musculus [2]
  inhibition in vivo at 100 mg/kg: 58%
Mus musculus [8]
  inhibition in vivo at 25 mg/kg: 49%
Rattus norvegicus [9]
  inhibition in vivo at 15 mg/kg: 46%
Rattus norvegicus [10]
  inhibition in vivo at 100 mg/kg: 55%
Rattus norvegicus [11]
  inhibition in vivo at 100 mg/kg: 22%
Mus musculus [12]
  inhibition in vivo at 50 mg/kg: 52%
Rattus norvegicus [13]
  inhibition in vivo at 60 mg/kg: 8%
Mus musculus [14]
  inhibition in vivo at 25 mg/kg: 42%
Mus musculus [15]
  inhibition in vivo at 100 mg/kg: 55%
Mus musculus [16]
  inhibition in vivo at 50 mg/kg: 51%
Rattus norvegicus [17]
  inhibition in vivo at 5 mg/kg: 0%

## CCOP(=O)(OCC)C1(P(=O)(OCC)OCC)CC(C(=O)c2ccccc2)=NN1C
Mus musculus [1]
  inhibition in vivo at 100 mg/kg: 8%
Mus musculus [2]
  inhibition in vivo at 100 mg/kg: 11%

## CCOP(=O)(OCC)C1(P(=O)(OCC)OCC)CC(C(=O)c2ccccc2C)=NN1
Mus musculus [18]
  inhibition in vivo at 100 mg/kg: 8%
Rattus norvegicus [6]
  inhibition in vivo at 15 mg/kg: 18%
Mus musculus [1]
  inhibition in vivo at 100 mg/kg: 48%
Mus musculus [2]
  inhibition in vivo at 100 mg/kg: 37%
Rattus norvegicus [19]
  inhibition in vivo at 100 mg/kg: 66%
Rattus norvegicus [11]
  inhibition in vivo at 100 mg/kg: 9%
Rattus norvegicus [20]
  inhibition in vivo at 15 mg/kg: 49%

## CCOP(=O)(OCC)C1(P(=O)(OCC)OCC)CC(C(=O)c2ccccc2)=NN1CC(=O)OC
Mus musculus [1]
  inhibition in vivo at 100 mg/kg: 1%
Mus musculus [2]
  inhibition in vivo at 100 mg/kg: 1%

## O=C(C1=NNC(P(=O)(O)O)(P(=O)(O)O)C1)C1CCCCC1
Mus musculus [1]
  inhibition in vivo at 100 mg/kg: 16%
Mus musculus [2]
  inhibition in vivo at 100 mg/kg: 1%

## CCOP(=O)(OCC)C1(P(=O)(OCC)OCC)CC(C(=O)CC)=NN1
Mus musculus [21]
  inhibition in vivo at 200 mg/kg: 35%
Mus musculus [22]
  inhibition in vivo at 200 mg/kg: 28%

## CCOP(=O)(OCC)C1(P(=O)(OCC)OCC)CC(C(=O)c2ccc(C)cc2)=NN1
Mus musculus [1]
  inhibition in vivo at 100 mg/kg: 22%
Mus musculus [2]
  inhibition in vivo at 100 mg/kg: 20%

## CCOP(=O)(OCC)C1(P(=O)(OCC)OCC)CC(C(=O)c2ccccc2)=NN1CCCN1N=C(C(=O)c2ccccc2)CC1(P(=O)(OCC)OCC)P(=O)(OCC)OCC
Mus musculus [1]
  inhibition in vivo at 100 mg/kg: 5%
Mus musculus [2]
  inhibition in vivo at 100 mg/kg: 10%

## O=P(O)(O)C(Cl)(Cl)P(=O)(O)O [CLODRONIC ACID]
Mus musculus [23]
  inhibition in vivo at 200 mg/kg: 52%
Mus musculus [24]
  inhibition in vivo at 30 mg/kg: 46%
Rattus norvegicus [25]
  inhibition in vivo at 15 mg/kg: 33%
Rattus norvegicus [26]
  inhibition in vivo at 10 mg/kg: 61%
Mus musculus [1]
  inhibition in vivo at 100 mg/kg: 47%
Rattus norvegicus [27]
  inhibition in vivo at 10 mg/kg: 38%
Mus musculus [28]
  inhibition in vivo at 15 mg/kg: 46%
Rattus norvegicus [29]
  inhibition in vivo at 15 mg/kg: 70%
Mus musculus [2]
  inhibition in vivo at 100 mg/kg: 45%
Rattus norvegicus [30]
  inhibition in vivo at 30 mg/kg: 54%
Rattus norvegicus [31]
  inhibition in vivo at 5 mg/kg: 51%
Mus musculus [32]
  inhibition in vivo at 50 mg/kg: 46%
Mus musculus [33]
  inhibition in vivo at 100 mg/kg: 51%
Rattus norvegicus [34]
  inhibition in vivo at 30 mg/kg: 36%
Mus musculus [35]
  inhibition in vivo at 5 mg/kg: 4%
Rattus norvegicus [36]
  inhibition in vivo at 5 mg/kg: 21%
